The source made the active and inactive calls. No cut-off for these calls is given here.
What was measured:
Felis catus [1] = test: Antihypertensive activity in anesthetized normotensive cat assessed as mean reduction of diastolic blood pressure at 0.00246 mmol/kg relative to control; format: functional, Artery; set-up: scale not given: the % may be the effect or the level left
Method in brief: (§1)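 Normotensive adult cats dosed at 0.00246 mmol/kg. Systolic and diastolic blood pressure recorded in mmHg and reported as mean ± SE. The value is the mean % change from the control group. Significance versus control was tested at p < 0.05.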

Felis catus [2] = test: Antihypertensive activity in anesthetized normotensive cat assessed as mean reduction of systolic blood pressure at 0.00246 mmol/kg; format: functional, Artery
Felis catus [3] = test: Antihypertensive activity in anesthetized normotensive cat assessed as mean reduction of diastolic blood pressure at 0.00246 mmol/kg; format: functional, Artery
Felis catus [4] = test: Hypotensive activity in anesthetized normotensive cat at 0.0012 mmol/kg; format: functional, organism-based
Felis catus [5] = test: Antihypertensive activity in anesthetized normotensive cat assessed as mean reduction of systolic blood pressure at 0.00246 mmol/kg relative to control; format: functional, Artery; set-up: scale not given: the % may be the effect or the level left; method in brief: as §1
Felis catus [6] = test: Hypotensive activity in anesthetized normotensive cat at 0.0031 mmol/kg; format: functional, organism-based
Felis catus [7] = test: Hypotensive activity in anesthetized normotensive cat at 0.0014 mmol/kg; format: functional, organism-based
Felis catus [8] = test: Hypotensive activity in anesthetized normotensive cat at 0.00285 mmol/kg; format: functional, organism-based

Row | Structure (SMILES) | Activity (Felis catus [1]) | Systolic blood pressure (Felis catus [2]) | Diastolic blood pressure (Felis catus [3]) | Activity (Felis catus [4]) | Activity (Felis catus [5]) | Activity (Felis catus [6]) | Activity (Felis catus [7]) | Activity (Felis catus [8])
1 | CCOC(=O)C(C)/N=C1\CCN(C(=O)C(C)CS)C1Cc1ccc(OC)cc1 (centres undefined) | 32.8% | 93.3 mmHg | 84 mmHg | Active | 30.37% | – | – | –
2 | C[C@H](CS)C(=O)N1CCC[C@H]1C(=O)O [CAPTOPRIL] | 21.89% | 105.9 mmHg | 97.6 mmHg | – | 20.91% | – | – | –
3 | COc1ccc(CC2/C(=N/O)CCN2C(=O)C(C)CS)cc1 (centres undefined) | 12.22% | 121.9 mmHg | 109.7 mmHg | – | 9% | Active | – | –
4 | COc1ccc(CC2C(=O)CCN2C(=O)C(C)CS)cc1 (centres undefined) | 8% | 104.9 mmHg | 115 mmHg | – | 21.67% | – | Active | –
5 | COc1ccc(CC2/C(=N/CCO)CCN2C(=O)C(C)CS)cc1 (centres undefined) | 9% | 106 mmHg | 113.7 mmHg | – | 20.83% | – | – | Active
